This passage reports MEC and MIC results from ChEMBL document CHEMBL3792366, “Role of disulfide linkage in action of bis(dialkylaminethiocarbonyl)disulfides as potent double-Edged microbicidal spermicide: Design, synthesis and biology” (Eur J Med Chem, 2016).

A short description of assay [1]: Spermicidal activity in human sperms assessed as motility measured within 30 secs by phase contrast microscopy. Format: functional, Sperm. An outline of the steps:
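Liquefied human semen (0.05 mL) was added to 0.25 mL test solution and vortexed 10 s at low speed. Motile sperm were scored visually under phase contrast in five fields within 30 s; assays in triplicate; MEC = minimum effective concentration.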

Another assay relates to Candida albicans. Nature of the assay: Antifungal activity against Candida albicans after 48 hrs by broth microdilution method. Format: functional. The gist of the method: (§1)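 NCCLS broth microdilution in RPMI 1640 buffered with MOPS; starting inoculum 1–5 × 10^3 CFU/mL; plates incubated at 35 °C; MIC read after 48 h.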
In general terms: In broth dilution the organism is exposed to a series of concentrations in liquid medium.

The subject of the next assay is Cryptococcus neoformans. Put plainly: Antifungal activity against Cryptococcus neoformans after 48 hrs by broth microdilution method. Format: functional. An outline of the steps:
as §1

Another assay deals with Sporothrix schenckii. Nature of the assay: Antifungal activity against Sporothrix schenckii after 48 hrs by broth microdilution method. Format: functional. The gist of the method:
as §1

Assay [2] relates to Trichophyton mentagrophytes. Nature of the assay: Antifungal activity against Trichophyton mentagrophytes after 48 hrs by broth microdilution method. Format: functional. An outline of the steps:
as §1

For the next assay, the system named is Candida parapsilosis. Put plainly: Antifungal activity against Candida parapsilosis ATCC 22019 after 48 hrs by broth microdilution method. Format: functional. The settings on record: Lodderomyces parapsilosis, ATCC 22019, 48 h. An outline of the steps: as §1
Assay [3] concerns Trichomonas vaginalis. Nature of the assay: Antitrichomonas activity against trophozoite stage of Trichomonas vaginalis clinical isolate assessed as cell viability under anaerobic condition after 48 hrs by trypan blue exclusion assay. Format: functional. An outline of the steps: (§2)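 Log-phase T. vaginalis grown in TYM with 10% FCS, vitamin mix and penicillin/streptomycin at 37 °C. Compounds were made as 100 µg/mL DMSO stocks and serially diluted in TYM down to 0.1 µg/mL; DMSO/TYM served as vehicle. Parasites were incubated anaerobically at 37 °C, and viability was checked by trypan blue exclusion from 3 to 48 h. MIC = lowest concentration killing all cells by 48 h; each test was repeated three times.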

In assay [4] the test system is Trichomonas vaginalis. Put plainly: Antitrichomonas activity against metronidazole-resistant trophozoite stage of Trichomonas vaginalis ATCC 50143 assessed as cell viability under anaerobic condition after 48 hrs by trypan blue exclusion assay. Format: functional. The settings on record: ATCC 50143, 48 h. An outline of the steps:
as §2

In general, MIC refers to the lowest concentration found to suppress growth.

≈ marks a conversion by molar mass, not a printed value. Where only a bound is given, the exact number is not on record here.

On to `Cc1ccc(S(=O)(=O)N2CCN(C(=S)SSC(=S)N3CCN(S(=O)(=O)c4ccc(C)cc4)CC3)CC2)cc1`, for which the MEC in assay [1] was >1%. Further, the MIC in the assay on Candida albicans was > 76.5 µM; against Cryptococcus neoformans, > 76.5 µM; against Sporothrix schenckii, 76.5 µM (≈ 48.3 µg/mL); in assay [2], 76.5 µM (≈ 48.3 µg/mL); with Candida parapsilosis, > 76.5 µM; in the assay on Trichomonas vaginalis [3] it was > 153 µM. The MIC with Trichomonas vaginalis [4] was > 153 µM.

Take `CN1CCN(C(=S)SCSC(=S)N2CCN(C)CC2)CC1`: the MEC in assay [1] turned out to be 0.5%.

Turning to `CS(=O)(=O)N1CCN(C(=S)SSC(=S)N2CCN(S(C)(=O)=O)CC2)CC1`, in assay [1], the MEC is recorded as 1%. Besides, the MIC in the assay on Candida albicans is 104 µM (≈ 49.8 µg/mL); against Cryptococcus neoformans, > 104 µM; with Sporothrix schenckii it was > 104 µM; in assay [2], 52.1 µM (≈ 24.9 µg/mL); against Candida parapsilosis it was > 104 µM; in the assay on Trichomonas vaginalis [3], > 208 µM. Besides, in the assay on Trichomonas vaginalis [4], the minimal inhibitory concentration (MIC) was > 208 µM.

Regarding `S=C(SCCN1CCCCC1)N1CCN(C(=S)SSC(=S)N2CCN(C(=S)SCCN3CCCCC3)CC2)CC1`, the MEC in assay [1] amounted to 0.5%. The MIC in the assay with Candida albicans is > 71.7 µM; with Cryptococcus neoformans, > 71.7 µM; against Sporothrix schenckii, > 71.7 µM; in assay [2], > 71.7 µM; against Candida parapsilosis, > 71.7 µM; with Trichomonas vaginalis [3] it was > 143 µM. The MIC in the assay on Trichomonas vaginalis [4] is > 143 µM.

For `CC(C)COC(=O)N1CCN(C(=S)SSC(=S)N2CCN(C(=O)OCC(C)C)CC2)CC1`, the MEC in assay [1] is given as >1%. In addition, the MIC against Candida albicans was 95.6 µM (≈ 50 µg/mL); with Cryptococcus neoformans it was > 95.6 µM; in the assay with Sporothrix schenckii, > 95.6 µM; in assay [2] it was 95.6 µM (≈ 50 µg/mL); in the assay on Candida parapsilosis, > 95.6 µM; in the assay with Trichomonas vaginalis [3], > 191 µM. In addition, the MIC in the assay with Trichomonas vaginalis [4] was > 191 µM.

For `COc1ccccc1N1CCN(C(=S)SSC(=S)N2CCN(c3ccccc3OC)CC2)CC1`, in assay [1], the MEC was 1%. Also, the MIC is 46.7 µM (≈ 25 µg/mL) against Candida albicans; 23.3 µM (≈ 12.5 µg/mL) against Cryptococcus neoformans; 46.7 µM (≈ 25 µg/mL) in the assay with Sporothrix schenckii; 93.4 µM (≈ 50 µg/mL) in assay [2]; > 93.4 µM in the assay on Candida parapsilosis; > 186 µM in the assay on Trichomonas vaginalis [3]. In the assay with Trichomonas vaginalis [4], the MIC was > 186 µM.

On to `S=C(SSC(=S)N1CCN(C23CC4CC(CC(C4)C2)C3)CC1)N1CCN(C23CC4CC(CC(C4)C2)C3)CC1`, for which the MEC in assay [1] amounted to 1%. The MIC was 84.6 µM (≈ 50 µg/mL) against Candida albicans; 84.6 µM (≈ 50 µg/mL) in the assay with Cryptococcus neoformans; 84.6 µM (≈ 50 µg/mL) in the assay on Sporothrix schenckii; 84.6 µM (≈ 50 µg/mL) in assay [2]; 84.6 µM (≈ 50 µg/mL) against Candida parapsilosis; > 169 µM in the assay on Trichomonas vaginalis [3]. Besides, in the assay on Trichomonas vaginalis [4], the minimum inhibitory concentration (MIC) is > 169 µM.

On to `Fc1ccc(N2CCN(C(=S)SSC(=S)N3CCN(c4ccc(F)cc4)CC3)CC2)cc1`, for which the MEC in assay [1] is reported as >1%. Moreover, the minimum inhibitory concentration (MIC) against Candida albicans is 97.8 µM (≈ 49.9 µg/mL); with Cryptococcus neoformans, > 97.8 µM; against Sporothrix schenckii, 97.8 µM (≈ 49.9 µg/mL); in assay [2], 97.8 µM (≈ 49.9 µg/mL); against Candida parapsilosis it was > 97.8 µM; with Trichomonas vaginalis [3], > 195 µM. Also, the MIC in the assay on Trichomonas vaginalis [4] was > 195 µM.

For `N#CCCCN1CCN(C(=S)SCSC(=S)N2CCN(CCCC#N)CC2)CC1`, the MEC in assay [1] worked out at 0.5%.

On to `N#CCCCN1CCN(C(=S)SCCCSC(=S)N2CCN(CCCC#N)CC2)CC1`, for which the MEC in assay [1] is given as 0.5%.

As to `C=CCN1CCN(C(=S)SCCCSC(=S)N2CCN(CC=C)CC2)CC1`, the MEC in assay [1] was 0.5%.

For `CN1CCN(C(=S)SCCCSC(=S)N2CCN(C)CC2)CC1`, the MEC in assay [1] amounted to 0.5%.

In the case of `CCCCCCSC(=S)N1CCN(CCCC)CC1`, the MEC in assay [1] is recorded as >1%.

With `CCCCN1CCN(C(=S)SCCC)CC1`, the MEC in assay [1] is given as >1%.

For `C=CCN1CCN(C(=S)SCCSC(=S)N2CCN(CC=C)CC2)CC1`, in assay [1], the MEC is reported as 0.5%.

For the molecule `CCCCN1CCN(C(=S)SCSC(=S)N2CCN(CCCC)CC2)CC1`, in assay [1], the MEC is reported as 0.5%.

On to `CCCSC(=S)N1CCN(CCCC#N)CC1`, for which the MEC in assay [1] was >1%.

As to `N#CCCCN1CCN(C(=S)SCCSC(=S)N2CCN(CCCC#N)CC2)CC1`, the MEC in assay [1] was determined as 0.5%.

As for `C=CCN1CCN(C(=S)SCSC(=S)N2CCN(CC=C)CC2)CC1`, the MEC in assay [1] amounted to 1%.
